# Assay results from BindingDB's records for doi:10.1021/jm980495r (Institute of Mutagenesis and Differentiation, 1999).
# Assays:
# [1] = molecular target: T1, B2 bradykinin receptor (Cavia porcellus, UniProt O70526); test: Antagonistic activity against Bradykinin receptor B2 of guinea pig ileum longitudinal smooth muscle.
# T1 sequence (O70526 whole entry): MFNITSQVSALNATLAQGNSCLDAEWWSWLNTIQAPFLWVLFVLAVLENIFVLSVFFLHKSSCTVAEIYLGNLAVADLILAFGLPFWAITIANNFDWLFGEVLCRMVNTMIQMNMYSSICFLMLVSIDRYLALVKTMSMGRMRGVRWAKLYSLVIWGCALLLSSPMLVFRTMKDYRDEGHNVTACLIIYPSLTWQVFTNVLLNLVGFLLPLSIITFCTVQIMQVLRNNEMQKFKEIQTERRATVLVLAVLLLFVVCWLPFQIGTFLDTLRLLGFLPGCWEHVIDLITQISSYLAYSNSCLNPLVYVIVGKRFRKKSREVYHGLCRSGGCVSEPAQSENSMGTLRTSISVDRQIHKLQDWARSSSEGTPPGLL
# Outline: (§1)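 Guinea pig ileum longitudinal muscle-myenteric plexus strips in oxygenated (95% O2/5% CO2) Krebs with indomethacin, guanethidine (3 μM each), chlorpheniramine, atropine (1 μM each). Cumulative BK curves with thiorphan, bestatin, captopril (1 μM each); antagonist given 15 min before repeat curve at 1–10 μM. Contraction read-out; pA2 (dose ratio 2), mean ± SE of 4–15 experiments.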
# [2] = molecular target: T2, B1 bradykinin receptor (Rattus norvegicus, UniProt P97583); test: Antagonistic activity against Bradykinin receptor B1 of rat ileum longitudinal smooth muscle.
# T2 sequence (P97583 whole entry): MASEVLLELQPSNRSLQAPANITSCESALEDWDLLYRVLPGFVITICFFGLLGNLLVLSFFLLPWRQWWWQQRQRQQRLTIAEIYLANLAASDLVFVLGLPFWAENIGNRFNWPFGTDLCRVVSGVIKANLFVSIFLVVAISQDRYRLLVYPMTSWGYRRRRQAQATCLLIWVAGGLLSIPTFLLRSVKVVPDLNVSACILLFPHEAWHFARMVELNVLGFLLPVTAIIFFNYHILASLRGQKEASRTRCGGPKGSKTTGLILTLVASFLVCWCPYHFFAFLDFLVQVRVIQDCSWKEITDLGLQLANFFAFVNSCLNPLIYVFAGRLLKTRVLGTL
# Outline: as §1, with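 “Rat” for “Guinea pig”, “desArg9-BK” for “BK”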
Kd [1] [nM],Kd [2] [nM],SMILES
6.31,19.9,N=C(N)NCCC[C@@H](N)C(=O)N[C@@H](CCCNC(=N)N)C(=O)N1CCC[C@H]1C(=O)N1CC(O)C[C@H]1C(=O)NCC(=O)N[C@H](C(=O)N[C@@H](CO)C(=O)N[C@@H](C(=O)N1C(C(=O)N[C@H](CCCNC(=N)N)C(=O)O)C[C@@H]2CCCC[C@@H]21)C1Cc2ccccc2C1)C1Cc2ccccc2C1 (some centres undefined) [B-9430]
3160,7.94,N=C(N)NCCC[C@H](NC(=O)[C@H](CCCCN)NC(=O)[C@@H](N)CCCCN)C(=O)N1CCC[C@H]1C(=O)N1CC(O)C[C@H]1C(=O)NCC(=O)N[C@H](C(=O)N[C@@H](CO)C(=O)N[C@@H](C(=O)N1C(C(=O)O)C[C@@H]2CCCC[C@@H]21)C1Cc2ccccc2C1)C1Cc2ccccc2C1 (some centres undefined) [B-9858]
